Reference: ChEMBL document CHEMBL1158347, “Substituted quinazolines, part 3. Synthesis, in vitro antitumor activity and molecular modeling study of certain 2-thieno-4(3H)-quinazolinone analogs” (2009)

tested on: not listed separately; test: Growth inhibition of human renal cancer cells after 48 hrs; assay type: functional; settings: Cancer cell lines
Procedure, shortened: (§1)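 NCI in vitro disease-oriented human tumor cell line screen. Compounds passing a one-dose primary assay (MCF-7, NCI-H460, SF-268; pass = growth of any line reduced to 32% or less) were tested on the 60-line panel over a 5-log dose range. Compounds were dissolved in DMSO, with under 1% DMSO in final dilutions, and tested in duplicate at 6×10^4 cells/ml. Cells were incubated at 37 °C in 5% CO2 for 48 h, then diluted 10-fold in saline and counted with a Coulter counter, with counts corrected for dilution. Controls held PBS/DMSO at identical dilutions. GI50 was reported per line and as subpanel/full-panel mean-graph midpoint.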

Row | Compound | GI50 [µM] | TGI [µM]
1 | O=c1c2cc(I)ccc2nc(-c2cccs2)n1-c1ccc(S(=O)(=O)Nc2nccs2)cc1 | 34.2 | 84.3
2 | O=c1c2cc(I)ccc2nc(-c2cccs2)n1NC(=S)Nc1ccccc1 | 32.5 | 84.8
3 | CCCCNC(=O)c1cc(I)ccc1NC(=O)c1cccs1 | > 100 | > 100

tested on: T47D; test: Growth inhibition of human T47D cells after 48 hrs; assay type: functional; settings: not given; procedure, shortened: as §1

Row | Compound | GI50 [nM] | LC50 [µM] | TGI [µM]
4 | O=c1c2cc(I)ccc2nc(-c2cccs2)n1NC(=S)Nc1ccccc1 | 3000 | > 100 | 17

tested on: MCF7; test: Growth inhibition of human MCF7 cells after 48 hrs; assay type: functional; settings: MCF7, 48 h; procedure, shortened: as §1

Row | Compound | GI50 [µM] | TGI [µM]
5 | O=c1c2cc(I)ccc2nc(-c2cccs2)n1NC(=S)Nc1ccccc1 | 29 | 88

same assay, conditions: MCF7, 48 h, read-out: LC50 (the source's name)

Row | Compound | CC50 [µM]
6 | O=c1c2cc(I)ccc2nc(-c2cccs2)n1NC(=S)Nc1ccccc1 | > 100

tested on: not listed separately; test: Growth inhibition of human ovarian cancer cells after 48 hrs; assay type: functional; settings: Cancer cell lines; procedure, shortened: as §1

Row | Compound | GI50 [µM] | TGI [µM]
7 | O=c1c2cc(I)ccc2nc(-c2cccs2)n1-c1ccc(S(=O)(=O)Nc2nccs2)cc1 | 46.5 | > 100
8 | O=c1c2cc(I)ccc2nc(-c2cccs2)n1NC(=S)Nc1ccccc1 | 21.5 | 77.5
9 | CCCCNC(=O)c1cc(I)ccc1NC(=O)c1cccs1 | > 100 | > 100

tested on: UACC-257; test: Growth inhibition of human UACC257 cells after 48 hrs; assay type: functional; settings: UACC-257, 48 h; procedure, shortened: as §1

Row | Compound | GI50 [µM] | LC50 [µM] | TGI [µM]
10 | O=c1c2cc(I)ccc2nc(-c2cccs2)n1NC(=S)Nc1ccccc1 | 17 | > 100 | 66

tested on: RPMI-8226; test: Growth inhibition of human RPMI8226 cells after 48 hrs; assay type: functional; settings: RPMI-8226, 48 h; procedure, shortened: as §1

Row | Compound | GI50 [µM] | TGI [µM]
11 | O=c1c2cc(I)ccc2nc(-c2cccs2)n1NC(=S)Nc1ccccc1 | 19 | 52

same assay, conditions: RPMI-8226, 48 h, read-out: LC50 (the source's name)

Row | Compound | CC50 [µM]
12 | O=c1c2cc(I)ccc2nc(-c2cccs2)n1NC(=S)Nc1ccccc1 | > 100

tested on: not listed separately; test: Growth inhibition of human melanoma cells after 48 hrs; assay type: functional; settings: Melanoma cell; procedure, shortened: as §1

Row | Compound | GI50 [µM] | TGI [µM]
13 | O=c1c2cc(I)ccc2nc(-c2cccs2)n1-c1ccc(S(=O)(=O)Nc2nccs2)cc1 | 45.2 | 84.8
14 | O=c1c2cc(I)ccc2nc(-c2cccs2)n1NC(=S)Nc1ccccc1 | 23.1 | 62.8
15 | CCCCNC(=O)c1cc(I)ccc1NC(=O)c1cccs1 | > 100 | > 100

tested on: HL-60(TB); test: Growth inhibition of human HL-60(TB) cells after 48 hrs; assay type: functional; settings: HL-60, 48 h
Procedure, shortened: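 NCI 60-cell-line screen over a 5-log dose range. Compounds were dissolved in DMSO, final DMSO under 1%. Duplicate wells were seeded at 6×10^4 cells/ml, with PBS/DMSO vehicle controls at identical dilutions. Cells were incubated 48 h at 37 °C in humidified 5% CO2, diluted 10-fold in saline, and counted by Coulter counter with dilution correction. GI50 read-out.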

Row | Compound | GI50 [nM] | TGI [µM]
16 | O=c1c2cc(I)ccc2nc(-c2cccs2)n1NC(=S)Nc1ccccc1 | 1000 | 22

same assay, conditions: HL-60, 48 h, read-out: LC50 (the source's name)

Row | Compound | CC50 [µM]
17 | O=c1c2cc(I)ccc2nc(-c2cccs2)n1NC(=S)Nc1ccccc1 | > 100

tested on: not listed separately; test: Growth inhibition of human prostate cancer cells after 48 hrs; assay type: functional; settings: Cancer cell lines; procedure, shortened: as §1

Row | Compound | GI50 [µM] | TGI [µM]
18 | O=c1c2cc(I)ccc2nc(-c2cccs2)n1-c1ccc(S(=O)(=O)Nc2nccs2)cc1 | 32.9 | > 100
19 | O=c1c2cc(I)ccc2nc(-c2cccs2)n1NC(=S)Nc1ccccc1 | 25.8 | 76.2
20 | CCCCNC(=O)c1cc(I)ccc1NC(=O)c1cccs1 | > 100 | > 100

tested on: not listed separately; test: Growth inhibition of human Colon cancer cells after 48 hrs; assay type: functional; settings: Cancer cell lines; procedure, shortened: as §1

Row | Compound | GI50 [µM] | TGI [µM]
21 | O=c1c2cc(I)ccc2nc(-c2cccs2)n1-c1ccc(S(=O)(=O)Nc2nccs2)cc1 | 44.7 | 94.6
22 | O=c1c2cc(I)ccc2nc(-c2cccs2)n1NC(=S)Nc1ccccc1 | 29.5 | 84
23 | CCCCNC(=O)c1cc(I)ccc1NC(=O)c1cccs1 | > 100 | > 100

tested on: not listed separately; test: Growth inhibition of human CNS cancer cells after 48 hrs; assay type: functional; settings: Cancer cell lines; procedure, shortened: as §1

Row | Compound | GI50 [µM] | TGI [µM]
24 | O=c1c2cc(I)ccc2nc(-c2cccs2)n1-c1ccc(S(=O)(=O)Nc2nccs2)cc1 | 41.4 | 87.7
25 | O=c1c2cc(I)ccc2nc(-c2cccs2)n1NC(=S)Nc1ccccc1 | 29.2 | 81.4
26 | CCCCNC(=O)c1cc(I)ccc1NC(=O)c1cccs1 | > 100 | > 100

tested on: NSCLC; test: Growth inhibition of human NSCLC cells after 48 hrs; assay type: functional; settings: not given; procedure, shortened: as §1

Row | Compound | GI50 [µM] | TGI [µM]
27 | O=c1c2cc(I)ccc2nc(-c2cccs2)n1-c1ccc(S(=O)(=O)Nc2nccs2)cc1 | 38.7 | 89.5
28 | O=c1c2cc(I)ccc2nc(-c2cccs2)n1NC(=S)Nc1ccccc1 | 24 | 75.2
29 | CCCCNC(=O)c1cc(I)ccc1NC(=O)c1cccs1 | 96 | > 100

tested on: K562; test: Growth inhibition of human K562 cells after 48 hrs; assay type: functional; settings: K562, 48 h; procedure, shortened: as §1

Row | Compound | GI50 [nM] | LC50 (concentration killing 50% of cells) [µM] | TGI [µM]
30 | O=c1c2cc(I)ccc2nc(-c2cccs2)n1NC(=S)Nc1ccccc1 | 20 | 75 | 10

tested on: CCRF-CEM; test: Growth inhibition of human CCRF-CEM cells after 48 hrs; assay type: functional; settings: not given; procedure, shortened: as §1

Row | Compound | GI50 [µM] | TGI [µM]
31 | O=c1c2cc(I)ccc2nc(-c2cccs2)n1NC(=S)Nc1ccccc1 | 21 | 61

same assay, conditions: read-out: LC50 (the source's name)

Row | Compound | CC50 [µM]
32 | O=c1c2cc(I)ccc2nc(-c2cccs2)n1NC(=S)Nc1ccccc1 | > 100

tested on: not listed separately; test: Growth inhibition of human leukemia cells after 48 hrs; assay type: functional; settings: Leukemia cell; procedure, shortened: as §1

Row | Compound | GI50 [µM] | TGI [µM]
33 | O=c1c2cc(I)ccc2nc(-c2cccs2)n1-c1ccc(S(=O)(=O)Nc2nccs2)cc1 | 54 | > 100
34 | O=c1c2cc(I)ccc2nc(-c2cccs2)n1NC(=S)Nc1ccccc1 | 11.5 | 38.5
35 | CCCCNC(=O)c1cc(I)ccc1NC(=O)c1cccs1 | 83.8 | > 100

tested on: SF-539; test: Growth inhibition of human SF539 cells after 48 hrs; assay type: functional; settings: SF-539, 48 h; procedure, shortened: as §1

Row | Compound | GI50 [µM] | TGI [µM]
36 | O=c1c2cc(I)ccc2nc(-c2cccs2)n1NC(=S)Nc1ccccc1 | 34 | > 100

same assay, conditions: SF-539, 48 h, read-out: LC50 (the source's name)

Row | Compound | CC50 [µM]
37 | O=c1c2cc(I)ccc2nc(-c2cccs2)n1NC(=S)Nc1ccccc1 | > 100

tested on: not listed separately; test: Growth inhibition of human breast cancer cells after 48 hrs; assay type: functional; settings: Cancer cell lines; procedure, shortened: as §1

Row | Compound | GI50 [µM] | TGI [µM]
38 | O=c1c2cc(I)ccc2nc(-c2cccs2)n1-c1ccc(S(=O)(=O)Nc2nccs2)cc1 | 34.8 | 88.3
39 | O=c1c2cc(I)ccc2nc(-c2cccs2)n1NC(=S)Nc1ccccc1 | 19.4 | 60.3
40 | CCCCNC(=O)c1cc(I)ccc1NC(=O)c1cccs1 | > 100 | > 100
